Source: paper PMC7661742 (Molecular cancer therapeutics, 2020)

Key:
[1] = target: CDK19 (Homo sapiens, UniProt Q9BWU1); experiment: SelectScreen Kinase Profiling, CDK19; type: biochemical
Summary of the method: (§1)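 Kinases were run in a commercial kinase profiling service. Single-point tests used 1 μM test compound at the ATP concentration specified per kinase. IC50 curves started at 20 μM, followed by 10 subsequent […] dilution steps.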

[2] = target: CDK1 (Homo sapiens, UniProt P06493); experiment: SelectScreen Kinase Profiling, CDK1; type: biochemical
Summary of the method: as §1

[3] = target: CDK2 (Homo sapiens, UniProt P24941); experiment: SelectScreen Kinase Profiling, CDK2; type: biochemical
Summary of the method: as §1

[4] = target: CDK4 (Homo sapiens, UniProt P11802); experiment: SelectScreen Kinase Profiling, CDK4; type: biochemical
Summary of the method: as §1

[5] = target: CDK6 (Homo sapiens, UniProt Q00534); experiment: SelectScreen Kinase Profiling, CDK6; type: biochemical
Summary of the method: as §1

[6] = target: CDK7 (Homo sapiens, UniProt P50613); experiment: SelectScreen Kinase Profiling, CDK7; type: biochemical
Summary of the method: as §1

[7] = target: CDK9 (Homo sapiens, UniProt P50750); experiment: SelectScreen Kinase Profiling, CDK9; type: biochemical
Summary of the method: as §1

[8] = system: granzyme B-positive murine spleen-derived NK cells; experiment: Modulation of granzyme B in mouse splenocytes; type: cell-based; conditions: murine spleen-derived NK cells activated with IL-15 in vitro; 150 nmol/l, 44 h
Summary of the method: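 Cells received 2.5 ng/ml IL-15, 150 nmol/l test compound, or both, for 44 h at 37°C and 5% CO2. Protein transport inhibitor was present for the last 4 h. Cells were stained for CD3ε, NK1.1 and intracellular granzyme B after fix/perm and gated viable CD3−NK1.1+GZMB+ (3–6 mice per group).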

[9] = system: perforin secretion from NK92MI cells; experiment: Perforin release assay; type: cell-based, human; conditions: 24 h, ELISA
Summary of the method: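 NK92MI cells were seeded at 40.000 cells/well with test compound over a concentration range and held 24 h at 37°C, humidified, 5% CO2. IL-15 (50 ng/ml) served as positive control. Secreted perforin in supernatants was quantified by ELISA.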

[10] = system: MC-38 cells; experiment: Viability assay, MC-38; type: cell-based, mouse
Summary of the method: (§2)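 Mouse tumour cells were plated in 96-well plates with CDK8/19 inhibitor over a concentration range, with 72 h or 120 h timing depending on the growth of each line. Cells were held at 37°C, humidified, 5% CO2. Viability was read by CellTiter-Glo luminescence or AlamarBlue, and curves were fitted by iterative sigmoidal analysis.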

[11] = system: B16-F10 cells; experiment: Viability assay, B16-F10; type: cell-based, mouse
Summary of the method: as §2

[12] = system: EMT6 cells; experiment: Viability assay, EMT6; type: cell-based, mouse
Summary of the method: as §2

[13] = system: primary leukemia cells from chronic lymphocytic leukemia patients; experiment: CD20-mediated ADCC with rituximab on primary CLL cells; type: cell-based, human
Summary of the method: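 Primary CLL cells and autologous PBMCs from patients were cultured 48 h with rituximab (10 μg/ml) plus CDK8/19 inhibitor or vehicle. Leukemia-cell depletion was counted by flow cytometry against PKH26 reference microbeads and normalised to the mean of DMSO controls (n=5). The no-NK arm used CLL cells pretreated 48 h with vehicle or inhibitor, then 4 h with vehicle or rituximab. Cell death was read by flow cytometry (n=4).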

[14] = Mouse pharmacokinetics; type: in vivo; conditions: mice
Summary of the method: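 C57BL/6 mice (n=3 per group) were given test compound orally at 25 mg/kg or intravenously at 1 mg/kg. Plasma concentrations were measured by LC-MS at set time points after dosing.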

[15] = Metabolic stability; type: in vitro ADME; conditions: compared with Compound 2
Summary of the method: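 Test compound was incubated with cryopreserved hepatocytes, and compound depletion was quantified over 240 min by LC/MS/MS. In vivo hepatic clearance was predicted from depletion using the well-stirred model.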

[16] = system: STAT1^S727 phosphorylation; type: in vivo, mouse; conditions: daily oral dose of 10 mg/kg, for at least 6 h
[17] = system: B16-F10-luc2 melanoma; experiment: In vivo efficacy, B16-F10-luc2 syngeneic melanoma model; conditions: 10 mg/kg daily oral
Summary of the method: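 Female C57BL/6N mice received 100 thousand B16-F10-luc2 cells intravenously. They were randomized by body weight on day 5, 10 mice per group, then dosed orally once daily. Tumor burden was read as average radiance by luciferase in vivo imaging, alongside survival and body weight. TGI = [1-((treated(final) – treated(Day1))/(control(final) – control(Day1)))] * 100%.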

[18] = system: MC38 tumors; experiment: In vivo efficacy, MC-38 murine syngeneic colon adenocarcinoma model; design: species or system mouse; conditions: BI-1347 10 mg/kg daily oral; anti-PD-1 10 mg/kg i.p. twice weekly
Summary of the method: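 Female C57BL/6N mice were implanted subcutaneously with 100 thousand MC38 cells and randomized by body weight on day 3, 5 mice per group. The anti-PD-1 was rat IgG2a anti-mouse PD-1 (RMP1–14). Readouts were response and TGI at day 20 and complete responses at study end. Groups were compared by one-tailed, non-adjusted Mann Whitney test.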

[19] = system: EMT6 tumors; experiment: In vivo efficacy, EMT6 murine mammary carcinoma model; design: species or system mouse; conditions: BI-1347 monotherapy

CDK19, sequence (Q9BWU1 whole entry): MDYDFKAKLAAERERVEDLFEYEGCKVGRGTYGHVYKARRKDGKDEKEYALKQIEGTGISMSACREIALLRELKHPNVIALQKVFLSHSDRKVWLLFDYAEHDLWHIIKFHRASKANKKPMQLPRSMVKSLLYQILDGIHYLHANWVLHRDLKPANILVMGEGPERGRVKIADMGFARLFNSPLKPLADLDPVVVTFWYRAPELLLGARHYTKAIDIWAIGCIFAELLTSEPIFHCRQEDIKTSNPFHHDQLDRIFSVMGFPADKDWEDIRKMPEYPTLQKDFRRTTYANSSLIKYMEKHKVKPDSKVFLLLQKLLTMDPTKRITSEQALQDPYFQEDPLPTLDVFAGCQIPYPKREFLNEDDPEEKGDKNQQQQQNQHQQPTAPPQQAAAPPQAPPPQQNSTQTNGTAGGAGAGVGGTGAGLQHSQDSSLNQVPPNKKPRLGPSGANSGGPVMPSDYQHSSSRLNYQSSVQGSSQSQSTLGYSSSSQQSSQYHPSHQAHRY
CDK9, sequence (P50750 whole entry): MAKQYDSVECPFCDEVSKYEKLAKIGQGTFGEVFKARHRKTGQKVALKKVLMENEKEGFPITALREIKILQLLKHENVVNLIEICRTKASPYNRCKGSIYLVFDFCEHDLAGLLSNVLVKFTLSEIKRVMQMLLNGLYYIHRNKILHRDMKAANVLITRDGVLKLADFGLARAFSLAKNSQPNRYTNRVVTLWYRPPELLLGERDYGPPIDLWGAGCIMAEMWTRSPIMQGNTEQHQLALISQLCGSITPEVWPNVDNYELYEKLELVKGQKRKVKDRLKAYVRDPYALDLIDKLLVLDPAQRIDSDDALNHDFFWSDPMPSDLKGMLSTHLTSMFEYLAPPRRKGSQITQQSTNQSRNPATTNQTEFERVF
CDK9, sequence (O60563 whole entry partner): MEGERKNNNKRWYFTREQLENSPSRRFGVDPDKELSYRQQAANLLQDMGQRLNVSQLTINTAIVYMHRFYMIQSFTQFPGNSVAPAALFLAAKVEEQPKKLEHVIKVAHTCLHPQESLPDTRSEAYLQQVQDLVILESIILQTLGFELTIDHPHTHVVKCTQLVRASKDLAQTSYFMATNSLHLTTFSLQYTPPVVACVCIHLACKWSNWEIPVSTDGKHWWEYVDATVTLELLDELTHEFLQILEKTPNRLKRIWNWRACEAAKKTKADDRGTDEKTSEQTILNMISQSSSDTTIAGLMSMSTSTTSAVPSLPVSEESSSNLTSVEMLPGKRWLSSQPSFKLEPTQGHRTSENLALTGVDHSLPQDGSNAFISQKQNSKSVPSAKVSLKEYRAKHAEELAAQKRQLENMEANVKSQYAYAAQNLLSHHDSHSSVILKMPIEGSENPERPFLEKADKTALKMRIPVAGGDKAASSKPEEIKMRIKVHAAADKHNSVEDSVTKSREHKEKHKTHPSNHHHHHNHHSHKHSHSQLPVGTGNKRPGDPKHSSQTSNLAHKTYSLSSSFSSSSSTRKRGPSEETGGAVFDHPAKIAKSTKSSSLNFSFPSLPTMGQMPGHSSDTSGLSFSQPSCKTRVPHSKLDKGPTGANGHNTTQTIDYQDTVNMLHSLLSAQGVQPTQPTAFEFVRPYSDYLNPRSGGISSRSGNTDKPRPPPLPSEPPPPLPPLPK
CDK6, sequence (Q00534 whole entry): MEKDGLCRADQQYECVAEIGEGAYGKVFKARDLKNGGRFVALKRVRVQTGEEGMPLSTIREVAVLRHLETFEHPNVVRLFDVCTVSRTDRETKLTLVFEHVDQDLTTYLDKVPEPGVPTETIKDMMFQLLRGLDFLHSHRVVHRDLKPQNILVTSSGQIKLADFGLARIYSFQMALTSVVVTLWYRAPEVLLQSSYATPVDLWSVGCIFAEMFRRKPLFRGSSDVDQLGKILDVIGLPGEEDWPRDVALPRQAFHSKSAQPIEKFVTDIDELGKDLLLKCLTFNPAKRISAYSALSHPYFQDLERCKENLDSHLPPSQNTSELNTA
CDK6, sequence (P24385 whole entry partner): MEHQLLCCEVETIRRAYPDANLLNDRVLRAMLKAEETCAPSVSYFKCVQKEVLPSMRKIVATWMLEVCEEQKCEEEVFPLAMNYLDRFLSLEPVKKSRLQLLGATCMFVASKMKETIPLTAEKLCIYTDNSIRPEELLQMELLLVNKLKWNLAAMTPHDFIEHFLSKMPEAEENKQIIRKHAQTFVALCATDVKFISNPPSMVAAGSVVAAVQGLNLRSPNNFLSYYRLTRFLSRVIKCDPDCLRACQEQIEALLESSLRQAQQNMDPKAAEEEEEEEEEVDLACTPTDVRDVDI
CDK4, sequence (P11802 whole entry): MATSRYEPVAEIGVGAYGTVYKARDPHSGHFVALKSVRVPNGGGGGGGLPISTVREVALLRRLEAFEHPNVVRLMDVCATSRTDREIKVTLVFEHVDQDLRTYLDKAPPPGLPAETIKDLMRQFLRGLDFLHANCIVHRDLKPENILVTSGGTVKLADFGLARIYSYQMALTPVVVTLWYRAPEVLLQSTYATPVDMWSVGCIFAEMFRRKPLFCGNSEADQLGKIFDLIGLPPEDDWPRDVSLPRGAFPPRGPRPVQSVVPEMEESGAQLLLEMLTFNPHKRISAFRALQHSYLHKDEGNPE
CDK4, sequence (P24385 whole entry partner): as the sequence (P24385 whole entry partner) above
CDK7, sequence (P50613 whole entry): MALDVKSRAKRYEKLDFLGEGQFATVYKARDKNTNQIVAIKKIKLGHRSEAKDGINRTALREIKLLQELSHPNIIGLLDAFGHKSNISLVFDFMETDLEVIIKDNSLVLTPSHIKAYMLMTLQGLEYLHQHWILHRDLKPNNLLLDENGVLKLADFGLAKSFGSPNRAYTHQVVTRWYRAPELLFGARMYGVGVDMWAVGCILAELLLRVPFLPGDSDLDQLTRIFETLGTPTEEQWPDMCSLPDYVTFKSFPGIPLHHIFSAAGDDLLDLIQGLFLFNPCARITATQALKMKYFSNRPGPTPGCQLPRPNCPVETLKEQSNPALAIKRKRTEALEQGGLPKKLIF
CDK7, sequence (P51946 whole entry partner): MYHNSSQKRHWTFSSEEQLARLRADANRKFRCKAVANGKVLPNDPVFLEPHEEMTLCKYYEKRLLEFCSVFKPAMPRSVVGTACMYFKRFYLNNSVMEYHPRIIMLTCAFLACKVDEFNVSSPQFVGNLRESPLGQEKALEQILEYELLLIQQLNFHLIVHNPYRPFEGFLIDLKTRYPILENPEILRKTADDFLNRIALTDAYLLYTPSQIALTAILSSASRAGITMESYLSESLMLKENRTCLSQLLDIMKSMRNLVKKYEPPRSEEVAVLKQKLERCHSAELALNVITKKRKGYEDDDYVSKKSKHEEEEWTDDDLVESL
CDK7, sequence (P51948 whole entry partner): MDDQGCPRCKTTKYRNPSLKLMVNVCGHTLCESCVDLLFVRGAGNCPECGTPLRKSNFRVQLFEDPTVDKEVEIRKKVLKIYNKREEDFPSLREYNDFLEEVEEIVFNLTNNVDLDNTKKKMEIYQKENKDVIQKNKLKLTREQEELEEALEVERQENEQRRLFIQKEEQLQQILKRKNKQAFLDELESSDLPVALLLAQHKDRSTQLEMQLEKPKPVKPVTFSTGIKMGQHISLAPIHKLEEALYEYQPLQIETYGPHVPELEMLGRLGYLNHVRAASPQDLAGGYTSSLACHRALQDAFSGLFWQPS
CDK1, sequence (P06493 whole entry): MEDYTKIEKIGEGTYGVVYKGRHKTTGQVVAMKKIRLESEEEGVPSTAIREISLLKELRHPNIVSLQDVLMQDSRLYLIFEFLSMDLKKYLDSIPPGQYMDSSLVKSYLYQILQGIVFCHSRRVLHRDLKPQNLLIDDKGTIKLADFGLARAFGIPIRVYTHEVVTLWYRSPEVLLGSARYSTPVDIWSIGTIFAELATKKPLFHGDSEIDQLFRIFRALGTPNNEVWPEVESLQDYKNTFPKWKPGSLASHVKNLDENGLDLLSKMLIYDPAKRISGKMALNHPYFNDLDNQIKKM
CDK1, sequence (P14635 whole entry partner): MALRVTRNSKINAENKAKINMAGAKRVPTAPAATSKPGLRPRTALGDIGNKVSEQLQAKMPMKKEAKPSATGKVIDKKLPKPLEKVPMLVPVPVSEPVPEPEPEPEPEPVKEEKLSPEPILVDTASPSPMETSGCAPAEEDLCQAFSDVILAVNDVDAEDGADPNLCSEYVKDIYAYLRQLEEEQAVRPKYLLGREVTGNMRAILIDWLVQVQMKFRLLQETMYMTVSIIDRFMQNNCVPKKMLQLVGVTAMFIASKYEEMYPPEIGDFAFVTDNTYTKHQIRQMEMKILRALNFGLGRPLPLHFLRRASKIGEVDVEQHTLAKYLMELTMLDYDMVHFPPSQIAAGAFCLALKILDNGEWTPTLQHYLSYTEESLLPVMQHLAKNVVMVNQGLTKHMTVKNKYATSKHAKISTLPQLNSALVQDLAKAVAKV

## CN(C)C(=O)Cn1cc(-c2ccc(-c3cncc4ccccc34)cc2)cn1 [BI-1347]
[1]
  IC50: < 1 µM
[2]
  inhibition of CDK1: no inhibition
[3]
  inhibition of CDK2: no inhibition
[4]
  inhibition of CDK4: no inhibition
[5]
  inhibition of CDK6: no inhibition
[6]
  inhibition of CDK7: no inhibition
[7]
  inhibition of CDK9: no inhibition
[8]
  increase of the proportion of granzyme B-positive NK cells: approximately 4 fold
[9]
  perforin levels in the supernatant: increased perforin levels
[10]
  in vitro sensitivity: resistant
[11]
  in vitro sensitivity: resistant
[12]
  in vitro sensitivity: resistant
[13]; in presence of PBMCs, 48 h
  ADCC mediated depletion of primary leukemia cells by rituximab: enhances
[13]; purified CLL cells with rituximab, no NK cells
  enhanced ADCC effect in absence of NK cells: not observed
[14]
  exposure and bioavailability (F) after p.o. dosing: Excellent exposure and bioavailability
[14]; 25 mg/kg p.o.
  plasma concentration 24 h after dosing relative to the CDK8 IC50: around 100 fold
[14]; i.v. administration
  clearance: 14 % QH
[15]
  metabolic stability in vitro and in vivo: higher metabolic stability
[16]
  reduction of phosphorylation of STAT1^S727: 60%
[17]
  median survival advantage compared to vehicle-treated animals: 4 days
  tolerability (body weight): well tolerated with minimal effect on body weight
[17]; day 23
  tumor growth inhibition (TGI): 94%
[17]; day 29
  tumor growth inhibition (TGI): 88%
[17]; all control mice sacrificed by day 32
  mice surviving until day 42: 2/10
[18]
  CR [@ end of study, number of mice]: 0/5
  Response [@ d20, number of mice]: 2/5
[19]; 5 days on / 5 days off intermittent scheduling
  median survival: 26 days
[19]; daily oral 10 mg/kg, control 22 days
  median survival: 22.5 days
